The record followed here is ChEMBL document CHEMBL1157083, “Characterization of tamulamides A and B, polyethers isolated from the marine dinoflagellate Karenia brevis” (J Nat Prod, 2010).

Data set [1] relates to Ovis aries. The data set is described as follows: Bronchoconstriction in sheep asthma model assessed as pulmonary airflow resistance at 10 pg/ml administered through aerosol for 20 breaths by pneumotachography relative to control. It is filed as functional.
Data set [2] can be described thus: Displacement of [3H]PbTx-3 from rat brain synaptosome voltage-sensitive sodium channel site 5 after 1 hr by rapid filtration based scintillation counting. It is filed as tissue-based. Put shortly:
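Rat brain synaptosomes (0.1 mg protein/mL final) were incubated on ice for at least 1 h with about 1.5 nM [3H]-PbTx-3 and competitor (0 to 10 μM). Buffer was HEPES/choline chloride medium, pH 7.4, with 1 mg/mL BSA. Bound label was filtered and counted by scintillation. Apparent Ki came from one-site competition fits, with ≥3 experiments each run in duplicate or triplicate.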

For data set [3], the system named is Gambusia affinis. The data set can be described thus: Toxicity in mosquito fish assessed as time required for mortality at 200 nM. It counts as organism-based. Conditions: in vivo, 0.2 µM. Put shortly:
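Fish received 0.2 mL of test solution or an EtOH vehicle in tank water, giving 25-200 nM final. Five fish were used per concentration. Fish were watched for 24 h or until death. Time of death in minutes is given as mean ± S.E.M., compared by t-test.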

The test system of data set [4] is Gambusia affinis. The data set is described as follows: Toxicity in mosquito fish at 25 to 200 nM up to 24 hrs. It is filed as organism-based. Conditions: in vivo, 0.2 µM. Put shortly: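 Fish each received 0.2 mL test solution or EtOH vehicle (0.2 mL), giving final water concentrations of 0, 25, 50, 100 or 200 nM. PbTx-2 positive control at 200 nM. Five fish per concentration. Monitored for 24 hours or until death; time of death as mean ± S.E.M., two-way Student's t-test.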

Data set [5] concerns Ovis aries. The data set is described as follows: Bronchoconstriction in sheep 2263 asthma model assessed as pulmonary airflow resistance at 10 pg/ml administered through aerosol for 20 breaths by pneumotachography relative to control. It counts as functional.
Data set [6] has as its system Ovis aries. The data set is described as follows: Bronchoconstriction in sheep 2164 asthma model assessed as pulmonary airflow resistance at 10 pg/ml administered through aerosol for 20 breaths by pneumotachography relative to control. It is filed as functional.
The subject of data set [7] is Ovis aries. The data set can be described thus: Bronchoconstriction in sheep 2297 asthma model assessed as pulmonary airflow resistance at 10 pg/ml administered through aerosol for 20 breaths by pneumotachography relative to control. It is filed as functional.
The test system of data set [8] is Ovis aries. The data set is described as follows: Bronchoconstriction in sheep 1988 asthma model assessed as pulmonary airflow resistance at 10 pg/ml administered through aerosol for 20 breaths by pneumotachography relative to control. It counts as functional.

Take `C=C(COC(=O)c1ccc2ccccc2c1)C[C@@H]1C[C@H](O)[C@]2(C)O[C@@H]3C[C@@H]4O[C@@H]5C[C@]6(C)O[C@]7(C)CC[C@@H]8O[C@@H]9C[C@]%10(C)O[C@@H]%11C(C)=CC(=O)O[C@H]%11C[C@H]%10O[C@H]9C[C@@H](C)[C@H]8O[C@H]7C[C@H]6O[C@@]5(C)C/C=C\[C@H]4O[C@H]3C[C@H]2O1`: the Activity with Ovis aries [1] was 0%.

In turn, `C=C/C=C\CC[C@H]1O[C@H]2CC[C@@]3(C)O[C@H]4[C@@H](O)C[C@@]5(C)O[C@@H](CC/C=C(C)/C(C)=C/C=O)[C@@H](C)C[C@H]5O[C@@H]4C[C@@H]3O[C@@H]2CC[C@@]1(C)O` [BREVENAL] returned a Ki in data set [2] of 0.17 µM. The Activity in the data set on Ovis aries [1] is given as 4%.

In the case of `C=C(C=O)C[C@@H]1C[C@H](O)[C@]2(C)O[C@@H]3C[C@@H]4O[C@@H]5C[C@]6(C)O[C@]7(C)CC[C@@H]8O[C@@H]9C[C@]%10(C)O[C@@H]%11C(C)=CC(=O)O[C@H]%11C[C@H]%10O[C@H]9C[C@@H](C)[C@H]8O[C@H]7C[C@H]6O[C@@]5(C)C/C=C\[C@H]4O[C@H]3C[C@H]2O1` [BREVETOXIN B], the Activity result with Gambusia affinis [3] is “Toxic”; in the data set on Ovis aries [1], 226%. In data set [2], this molecule registered a Ki of 0.0012 µM.

As for `CC(=O)NC[C@@H]1O[C@@H]2C[C@]3(C)O[C@@H]4C=C[C@@H]5O[C@@H]6C=C[C@@H]7O[C@H](/C=C/C=C/C=O)C=C[C@H]7O[C@H]6C[C@H]5O[C@@]4(C)C[C@H]3O[C@H]2C[C@H]1O` [TAMULAMIDE A], the Activity entry in the data set on Gambusia affinis [4] is reported as “Non-toxic”; with Ovis aries [5], 42%; in the data set with Ovis aries [6], 43%; with Ovis aries [7], 34%; with Ovis aries [8] it was 39%. In data set [2], this molecule came in with a Ki of 2.5 µM.

Regarding `CC(=O)NC[C@@H]1O[C@@H]2C[C@]3(C)O[C@@H]4C=C[C@@H]5O[C@@H]6C=C[C@@H]7O[C@H](/C=C/C=C/C=O)C=C[C@H]7O[C@H]6C[C@H]5O[C@H]4C[C@H]3O[C@H]2C[C@H]1O` [TAMULAMIDE B], the Activity result in the data set on Gambusia affinis [4] was “Non-toxic”; in the data set on Ovis aries [5], 37%; in the data set with Ovis aries [6], 34%; with Ovis aries [7], 33%; in the data set with Ovis aries [8] it was 36%. This molecule also came in with a Ki in data set [2] of 0.21 µM.
